Screening results deposited in PubChem by several laboratories.
CSC inhib: cancer stem cell inhibition | hit rate 1.1% among 300,000 | AID 2717 | inhibition, % at 7.5 µM | cancer stem cell-like cells viability, luminescence; in the data active = inhibition above about 75%; inconclusive = no clear call, values can overlap the other calls; tested in HMLE shEcad cells
XBP1 UPR activ: activators of adaptive arm of unfolded protein response (XBP1); AID 463104; CHO-XBP1 luciferase reporter, IRE1-XBP1 UPR activation, luminescence; percent of tunicamycin response, DMSO as zero; activation, % at 20 µM; hit rate 0.33% among 330,000;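 active = versus positive control, 20 µM dose yields 30% or more activation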;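 note: 100% = tunicamycin at 10 µg/mL and 0% = DMSO only wells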
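Material – CHO cell line with stable XBP1 luciferase reporter · Buffer or medium – F12 plus 10% FBS · Compound – single point, 20 µM final compound, 1% DMSO · Schedule – 16-18 h cell attachment at 37 °C, then 6 h compound exposure · Signal – Steady-Glo luminescence read · Benchmarks – high control tunicamycin 10 µg/mL final, low control DMSO vehicle only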
UPR CHOP act: apoptotic UPR (CHOP) activation. CHO-CHOP luciferase reporter, luminescence; percent of tunicamycin response over DMSO baseline. activation, % at 10 µM. hit rate 0.34% among 330,000. AID 449763;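 active = at 10 µM dose, activation of 40% or more, normalized to positive control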;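 note: 100% = tunicamycin at 10 µg/mL and 0% = DMSO alone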
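Evaluation: % reporter activation, DMSO baseline versus tunicamycin full activation; System: CHO-CHOP luciferase reporter cell line; Input: 500 cells/well; Incubation: 6 h compound treatment, 37 °C; Measured by: Steady-Glo luciferase luminescence; Dosing: one dose, 10 µM in 0.5% DMSO; Buffer or medium: F12 medium, 10% FBS; Benchmarks: positive tunicamycin 10 µg/mL, negative DMSO alone.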
SKKanGAS inh: SKKanGAS growth inhibition | S. pyogenes SKKanGAS, kanamycin growth, BacTiter-Glo, 6 h | inhibition, % at 7.5 µM | hit rate 1.3% among 300,000;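 active = mean replicate score, as percent of positive control median, at least 50; inconclusive = mean below 50 but one replicate at or above 50; inactive = mean and every replicate below 50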;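 note: strain carries kanamycin resistance gene driven by streptokinase promoter and grows in 40 µg/ml kanamycin; loss of luminescence reflects streptokinase promoter inhibition or plain growth inhibition; 0% = median of DMSO wells and 100% = positive control at its reference dose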
Beta apoptosis: blocks beta cell apoptosis. INS-1E cytokine-induced death, ATP luminescence, 48 h; percent of positive-control rescue, neutral wells zero. protection from apoptosis, % (test concentration not listed). hit rate 0.8% among 300,000. AID 435005;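 active = Every replicate reaches about 75%, or at least half do and their mean reaches it too, limit read from the data; inconclusive = At least half of replicates reach the limit but their mean does not; inactive = Under half of replicates reach the limit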;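 note: 0% = cytokine-treated negative control wells and 100% = positive control rescue; higher means more ATP so stronger rescue from cytokine killing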
Mdm2-MdmX inh: human Mdm2/MdmX binding inhibition | O15151+Q00987 | SaOS-2 split-luciferase Mdm2/MdmX complementation, luminescence | inhibition, % at 8 µM | hit rate 3% among 330,000;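 active = inhibition of at least 50% at 8 µM in the primary screen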
Target sequence (O15151 whole entry, looked up): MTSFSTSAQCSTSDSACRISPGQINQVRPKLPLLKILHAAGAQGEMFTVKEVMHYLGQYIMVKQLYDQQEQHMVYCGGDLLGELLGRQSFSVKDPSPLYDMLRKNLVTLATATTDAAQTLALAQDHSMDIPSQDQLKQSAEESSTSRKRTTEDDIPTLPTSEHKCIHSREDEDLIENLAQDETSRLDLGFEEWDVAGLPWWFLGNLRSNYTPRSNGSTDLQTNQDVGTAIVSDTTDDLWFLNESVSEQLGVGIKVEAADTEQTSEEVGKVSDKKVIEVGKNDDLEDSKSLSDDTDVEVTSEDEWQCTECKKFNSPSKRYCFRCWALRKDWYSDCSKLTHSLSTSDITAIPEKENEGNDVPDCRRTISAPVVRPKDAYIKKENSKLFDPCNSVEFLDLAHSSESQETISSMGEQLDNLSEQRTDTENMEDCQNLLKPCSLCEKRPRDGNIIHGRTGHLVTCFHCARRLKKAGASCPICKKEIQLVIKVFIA
Target sequence (Q00987 whole entry, looked up): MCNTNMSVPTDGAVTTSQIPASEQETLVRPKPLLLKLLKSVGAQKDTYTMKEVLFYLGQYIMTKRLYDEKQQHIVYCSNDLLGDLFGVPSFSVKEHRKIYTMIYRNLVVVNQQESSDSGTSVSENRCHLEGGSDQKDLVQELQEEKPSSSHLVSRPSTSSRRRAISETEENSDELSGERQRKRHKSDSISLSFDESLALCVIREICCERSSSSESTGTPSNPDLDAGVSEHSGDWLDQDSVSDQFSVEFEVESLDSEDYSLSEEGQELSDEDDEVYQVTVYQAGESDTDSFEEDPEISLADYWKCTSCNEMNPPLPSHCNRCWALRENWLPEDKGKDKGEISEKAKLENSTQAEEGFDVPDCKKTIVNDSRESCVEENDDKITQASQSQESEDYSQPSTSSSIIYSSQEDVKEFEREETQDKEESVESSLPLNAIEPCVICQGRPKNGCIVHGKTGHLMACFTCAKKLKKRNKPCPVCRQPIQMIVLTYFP
Mdm2-MdmX conf: human Mdm2/MdmX binding inhibition, confirmed. shares compounds with Mdm2-MdmX inh. luminescent assay. inhibition, % at 8 µM. hit rate 55% among 10,000. AID 489028; in the data active = inhibition above about 40%
FLuc counter: counter-screen for Mdm2/MdmX inhibitors: full-length luciferase; shares compounds with Mdm2-MdmX inh; SaOS-2 full-length luciferase counterscreen, luminescence; inhibition, % at 8 µM; hit rate 77% among 6,200; AID 504607;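 active = mean inhibition at 8 µM reaching about 37%, which flags the compound as non-specific, limit read from the data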;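 note: p53-null SaOS-2 cells with luciferase driven by a doxycycline-inducible promoter; compound on cells about two nights before reading with doxycycline added after day one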
* marks the source's active call; other numbers are inactive results; ? = inconclusive; nt = no result shown. Only some compounds are listed: those with a hit (about 4.8% of all), similar ones and a draw of the others.

SMILES	CSC inhib	XBP1 UPR activ	UPR CHOP act	SKKanGAS inh	Beta apoptosis	Mdm2-MdmX inh	Mdm2-MdmX conf	FLuc counter
C/C=C(\C)C(=O)OC1CC(C)(C)C[C@H]2C3=CC[C@@H]4[C@@]5(C)CCC(O[C@@H]6O[C@@H](C(=O)O)[C@@H](O)C(O[C@@H]7OC[C@H](O)[C@@H](O)[C@@H]7O[C@@H]7OC(CO)C(O)[C@@H](O)[C@@H]7O)C6O[C@@H]6OC(CO)C(O)C(O)C6O)[C@@](C)(CO)[C@@H]5CC[C@]4(C)[C@]3(C)CC(O)[C@@]12CO (stereo partly specified)	nt	-2	1	nt	-1	55*	32	48*
Cc1cccc(C(=O)Nc2ccc(NC(=O)c3ccccc3)cc2)c1	-10	-2	3	1	3	11	nt	nt
COc1ccc(S(=O)(=O)N2CCN(C(=O)CCc3c[nH]c4ccccc34)CC2)cc1	nt	-1	1	nt	-10	18	nt	nt
COc1cc([N+](=O)[O-])ccc1NC(=O)CC1SC(=Nc2ccc(F)cc2)N(CCC2=CCCCC2)C1=O (stereo unspecified)	?	-1	4	20	110*	77*	85*	65*
O=C(NNC(=O)C1CCC1)c1cccc(Cl)c1	-10	-1	-1	nt	-6	20	nt	nt
CS(=O)(=O)Nc1cccc(C2=NN(C(=O)c3ccco3)C(c3cccs3)C2)c1 (stereo unspecified)	0	-6	3	-1	2	11	nt	nt
CCc1cc2c3c(c1)C1(C(=O)N3C(C)(C)C=C2C)C(C#N)=C(N)Oc2[nH]c(=O)[nH]c(=O)c21 (stereo unspecified)	-8	8	0	6	9	57*	41*	81*
N#CC1=C(N)Oc2cc3c(cc2C1c1ccc(Cl)cc1)OCO3 (stereo unspecified)	44	-1	0	27	2	61*	46*	60*
CCN(CC)S(=O)(=O)c1cc(OC)ccc1N=Nc1ccc(O)c2ncccc12	94*	1	1	68*	94*	74*	73*	36
Oc1c(Cl)cc(Cl)cc1Sc1cc(Cl)cc(Cl)c1O	120*	-2	1	106*	28	100*	92*	17
CCN1C(=O)[C@@H]2Cc3c([nH]c4ccccc34)C(c3cc(OC)c(OC)c(OC)c3)N2C1=S (stereo partly specified)	54	-4	0	23	8	28	nt	nt
CCOc1ccc(C2C=C(c3ccc(C)cc3)Nc3nnnn32)cc1 (stereo unspecified)	14	6	12	34	0	50*	12	nt
CCc1ccc(NC(=O)CSc2ccc(-c3ccccn3)nn2)cc1	6	-1	1	-1	86*	71*	45*	73*
CCSc1nc2ccccc2n1C(=O)/C=C/c1ccc(OC)c(OC)c1	9	-2	3	-12	-1	100*	99*	54*
CC(=O)OCCN(C)c1cc(SC(C)C)c2nonc2c1[N+](=O)[O-]	-16	-1	1	21	-3	15	nt	nt
CCN(C(=O)COC(=O)c1cc(Cl)ccc1OC)c1c(N)n(Cc2ccccc2)c(=O)[nH]c1=O	nt	-1	0	nt	-2	9	nt	nt
c1ccc2c(Nc3nc(-c4ccncc4)nc4ccccc34)cccc2c1	?	2	3	14	13	62*	59*	72*
O=C(Cn1cnc2c(NCc3ccccc3)ncnc21)NCCCN1CCCC1=O	nt	5	4	nt	nt	31	nt	nt
CC12CC3CC(C)(C1)CC(C(=O)NCc1cccnc1)(C3)C2	-12	-2	-2	11	1	11	nt	nt
Cc1[nH]c2ccccc2c1CCNC(=O)c1ccc2c(c1[N+](=O)[O-])C(=O)c1ccccc1C2=O	24	-3	6	32	10	69*	20	nt
COc1ccc(N(Cc2cc3cc(OC)ccc3[nH]c2=O)S(=O)(=O)c2ccc(NC(C)=O)cc2)cc1	33	-1	5	12	3	77*	71*	65*
COc1ccc(-c2c(-c3cc(OC)cc(OC)c3)sc3ccc(OC)cc23)cc1	20	-3	0	nt	-1	2	nt	nt
c1ccc(Nc2nc(N3CCCC3)nc(N3CCCC3)n2)cc1	10	0	-1	5	3	-8	nt	nt
OCCNc1ncnc2c1cnn2Cc1ccccc1	-7	nt	nt	0	-3	nt	nt	nt
Cc1cc(NC2CCCC2)n2ncc(-c3ccccc3)c2n1	29	-10	-4	23	11	84*	82*	181*
SMILES	CSC inhib	XBP1 UPR activ	UPR CHOP act	SKKanGAS inh	Beta apoptosis	Mdm2-MdmX inh	Mdm2-MdmX conf	FLuc counter
C=C[C@@H]1c2cccc(C)c2N(S(=O)(=O)c2ccc(C)cc2)[C@H](c2ccc(OC(C)=O)cc2)C1(C#N)C#N	107*	1	2	nt	2	51*	-4	nt
O=C(Nc1ccc2c(c1)CCCN2C(=O)c1ccco1)c1cc([N+](=O)[O-])ccc1Cl	-17	-3	2	2	6	82*	82*	68*
Cc1ccc(S(=O)(=O)N(C)C[C@@H]2Oc3ccc(NC(=O)Cn4cnnn4)cc3C(=O)N([C@@H](C)CO)C[C@H]2C)cc1	-23	-1	0	nt	-5	16	nt	nt
O=C(ONC1=NCCCCC1)c1ccc(Cl)cc1	7	0	4	-7	1	70*	19	nt
Cc1cc(NC(=O)COC(=O)C2CC(=O)N(c3cccc(Cl)c3)C2)no1 (stereo unspecified)	-4	4	-1	-11	-2	-8	nt	nt
Cc1cc(C)c2ccc3c(C)c(C)nc3c2[nH]1	21	-3	2	nt	-3	70*	42*	45*
Cc1cc(C)nc(/N=C(\N)Nc2ccc(OCc3ccccc3)cc2)n1	44	12	3	-1	45	54*	35	nt
Cc1oc2cc(O)cc(C)c2c(=O)c1-c1cnn(-c2ccccc2)c1	28	1	1	17	5	58*	24	nt
COc1ccc(/C=N/NC(=O)c2ccc(COc3cccc4cccnc34)cc2)cc1O	2	10	6	13	-3	-1	nt	nt
CCOc1cc(-c2nccc3cc(OC)c(OC)cc23)cc(OCC)c1OCC	3	5	2	-3	-18	45	nt	nt
O=C1C=C(c2cccc(O)c2)CCC1	-16	3	0	-5	0	21	nt	nt
Fc1cccc(/C=N/Nc2nc3ccccc3[nH]2)c1	-15	1	8	13	13	-32	nt	nt
